How the values were obtained:
[1] = tested on: Mycobacterium tuberculosis; experiment: Inhibition of multidrug resistance efflux pump in Mycobacterium tuberculosis H37Rv assessed as amikacin MIC at 1 ug/ml after 7 days by two-dimensional broth microdilution checkerboard assay; conditions: 168 h
In short: (§1)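 M. tuberculosis H37Rv two-dimensional broth microdilution checkerboard. MICs of INH, RIF, AMK, OFX or EtBr were determined without and with graded sub-inhibitory compound concentrations, starting at ½ MIC. Where MIC was undeterminable, the highest concentration still permitting growth was taken as ½ MIC. FIC = MIC of antibacterial in combination / MIC alone. FIC ≤0.25 was scored as synergism and ≥2 as antagonism.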

[2] = tested on: Mycobacterium tuberculosis; experiment: Inhibition of multidrug resistance efflux pump in Mycobacterium tuberculosis H37Rv assessed as reduction in amikacin MIC at 32 ug/ml after 7 days by two-dimensional broth microdilution checkerboard assay; in short: as §1
[3] = tested on: Mycobacterium tuberculosis; experiment: Inhibition of multidrug resistance efflux pump in Mycobacterium tuberculosis H37Rv assessed as reduction in ofloxacin MIC at 128 ug/ml after 7 days by two-dimensional broth microdilution checkerboard assay
[4] = tested on: Mycobacterium tuberculosis; experiment: Inhibition of multidrug resistance efflux pump in Mycobacterium tuberculosis H37Rv assessed as reduction in isoniazid MIC at 128 ug/ml after 7 days by two-dimensional broth microdilution checkerboard assay
[5] = tested on: Mycobacterium tuberculosis; experiment: Inhibition of multidrug resistance efflux pump in Mycobacterium tuberculosis H37Rv assessed as rifampin MIC at 0.12 ug/ml after 7 days by two-dimensional broth microdilution checkerboard assay; conditions: 168 h
In short: (§2)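 M. tuberculosis H37Rv ATCC27294. MICs of INH, RIF, AMK, OFX and EtBr were determined alone and with sub-inhibitory concentrations of test compound by two-dimensional broth microdilution checkerboard. Where a compound's MIC was not determinable, the highest concentration still allowing growth was taken as ½ MIC. FIC = MIC in combination / MIC alone. FIC ≤0.25 was scored as synergism and ≥2 as antagonism.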

[6] = tested on: Mycobacterium tuberculosis; experiment: Inhibition of multidrug resistance efflux pump in Mycobacterium tuberculosis H37Rv assessed as ethidium bromide MIC at 0.94 ug/ml after 7 days by two-dimensional broth microdilution checkerboard assay; conditions: 168 h; in short: as §2
[7] = tested on: Mycobacterium tuberculosis; experiment: Inhibition of multidrug resistance efflux pump in Mycobacterium tuberculosis H37Rv assessed as rifampin MIC at 0.23 ug/ml after 7 days by two-dimensional broth microdilution checkerboard assay; conditions: 168 h; in short: as §2
[8] = tested on: Mycobacterium tuberculosis; experiment: Inhibition of multidrug resistance efflux pump in Mycobacterium tuberculosis H37Rv assessed as ofloxacin MIC at 0.47 ug/ml after 7 days by two-dimensional broth microdilution checkerboard assay; conditions: 168 h; in short: as §2
[9] = tested on: Mycobacterium tuberculosis; experiment: Inhibition of multidrug resistance efflux pump in Mycobacterium tuberculosis H37Rv assessed as ofloxacin MIC at 0.94 ug/ml after 7 days by two-dimensional broth microdilution checkerboard assay; conditions: 168 h; in short: as §2
[10] = tested on: Mycobacterium tuberculosis; experiment: Inhibition of multidrug resistance efflux pump in Mycobacterium tuberculosis H37Rv assessed as ofloxacin MIC at 1.88 ug/ml after 7 days by two-dimensional broth microdilution checkerboard assay; conditions: 168 h; in short: as §2
[11] = tested on: Mycobacterium tuberculosis; experiment: Inhibition of multidrug resistance efflux pump in Mycobacterium tuberculosis H37Rv assessed as rifampin MIC at 1.88 ug/ml after 7 days by two-dimensional broth microdilution checkerboard assay; conditions: 168 h; in short: as §2
[12] = tested on: Mycobacterium tuberculosis; experiment: Inhibition of multidrug resistance efflux pump in Mycobacterium tuberculosis H37Rv assessed as rifampin MIC at 7.5 ug/ml after 7 days by two-dimensional broth microdilution checkerboard assay; conditions: 168 h; in short: as §1
[13] = tested on: Mycobacterium tuberculosis; experiment: Inhibition of multidrug resistance efflux pump in Mycobacterium tuberculosis H37Rv assessed as ethidium bromide MIC at 0.12 ug/ml after 7 days by two-dimensional broth microdilution checkerboard assay; conditions: 168 h; in short: as §2
[14] = tested on: Mycobacterium tuberculosis; experiment: Inhibition of multidrug resistance efflux pump in Mycobacterium tuberculosis H37Rv assessed as isoniazid MIC at 3.75 ug/ml after 7 days by two-dimensional broth microdilution checkerboard assay; conditions: 168 h; in short: as §1
[15] = tested on: Mycobacterium tuberculosis; experiment: Inhibition of multidrug resistance efflux pump in Mycobacterium tuberculosis H37Rv assessed as isoniazid MIC at 7.5 ug/ml after 7 days by two-dimensional broth microdilution checkerboard assay; conditions: 168 h; in short: as §1

SMILES: CN1CCCCC1CCn1c2ccccc2c2ccccc21 (racemic)
- MIC [1]: 1 µg/mL
- fold change (FC) [2]: 4

SMILES: CN1CCCCC1CCn1ccc2ccc(Br)cc21 (racemic)
- fold change (FC) [3]: >128
- fold change (FC) [4]: >164

SMILES: CSc1ccc2c(c1)N(CCC1CCCCN1C)c1ccccc1S2 (stereo not given) [THIORIDAZINE]
- MIC [5]: 1 µg/mL
- MIC [6]: 6.25 µg/mL
- MIC [7]: 1 µg/mL
- MIC [8]: 1 µg/mL
- MIC [9]: 1 µg/mL
- MIC [10]: 1 µg/mL
- MIC [11]: 1 µg/mL
- MIC [12]: < 0.0156 µg/mL
- MIC [13]: 6.25 µg/mL
- MIC [14]: 0.05 µg/mL
- MIC [15]: < 0.00078 µg/mL
